Reference: ChEMBL document CHEMBL4138168, “Design and synthesis of novel thiobarbituric acid derivatives targeting both wild-type and BRAF-mutated melanoma cells” (Eur J Med Chem, 2018)
The source made the active and inactive calls. The calls are words filed in the database; no cut-off is given here.

What was measured:
[1] = test system: UACC-903; experiment: Induction of apoptosis in human UACC-903 cells harboring BRAF mutant assessed as apoptotic cells level at 25 uM after 24 hrs by AAD dye containing caspase 3/7 activity assay (reference value: 6.88%); assay type: functional
[2] = test system: UACC-903; experiment: Induction of apoptosis in human UACC-903 cells harboring BRAF mutant assessed as live cells level at 25 uM after 24 hrs by AAD dye containing caspase 3/7 activity assay (reference value: 90.06%); assay type: functional
[3] = test system: UACC-903; experiment: Induction of apoptosis in human UACC-903 cells harboring BRAF mutant assessed as dead cells level at 25 uM after 24 hrs by AAD dye containing caspase 3/7 activity assay (reference value: 0.06%); assay type: functional
[4] = test system: UACC-903; experiment: Induction of apoptosis in human UACC-903 cells harboring BRAF mutant assessed as viable cells at 25 uM after 24 hrs by Annexin V/7-AAD staining-based assay (reference value: 95.64%); assay type: functional; settings: UACC-903, 24 h, read-out: Activity
[5] = test system: UACC-903; experiment: Induction of apoptosis in human UACC-903 cells harboring BRAF mutant assessed as […] in cleaved PARP level at 5 to 25 uM after 24 hrs by Western blot analysis; assay type: functional, cell-based
Outline: (§1)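 2 × 10^6 cells treated with the indicated concentrations for 24 h. Whole-cell lysates run on SDS-PAGE, transferred to PVDF, probed with antibodies against apoptosis/survival proteins, and detected by enhanced chemiluminescence.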

[6] = test system: MCF7; experiment: Antiproliferative activity against human MCF7 cells expressing ER/PR/HER2 after 48 hrs by MTT assay; assay type: functional, cell-based; settings: MCF7, 48 h
Outline: (§2)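 3,000 cells per well, grown at 37 °C (DMEM with 10% FBS and penicillin/streptomycin; HCT116 in McCoy's 5A). Cells exposed in triplicate to 0.5–25 μM compound for 48 h. MTT (5 mg/mL PBS stock) added for 3 h, formazan dissolved in DMSO, OD read at 570 nm minus 630 nm background. IC50 from non-linear regression of two independent experiments.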

[7] = test system: CHL-1; experiment: Induction of apoptosis in human CHL-1 cells harboring wild type BRAF assessed as decrease in survivin level at 5 to 25 uM after 24 hrs by Western blot analysis; assay type: functional, cell-based; outline: as §1
[8] = test system: UACC-903; experiment: Induction of apoptosis in human UACC-903 cells harboring BRAF mutant assessed as apoptotic cells level at 5 uM after 24 hrs by AAD dye containing caspase 3/7 activity assay (reference value: 6.88%); assay type: functional
[9] = test system: UACC-903; experiment: Induction of apoptosis in human UACC-903 cells harboring BRAF mutant assessed as apoptotic dead cells level at 5 uM after 24 hrs by AAD dye containing caspase 3/7 activity assay (reference value: 3%); assay type: functional
[10] = test system: UACC-903; experiment: Induction of apoptosis in human UACC-903 cells harboring BRAF mutant assessed as early apoptotic cells at 5 uM after 24 hrs by Annexin V/7-AAD staining-based assay (reference value: 2.68%); assay type: functional
[11] = test system: MDA-MB-231; experiment: Antiproliferative activity against ER/PR/HER2 deficient human MDA-MB-231 cells after 48 hrs by MTT assay; assay type: functional, cell-based; settings: MDA-MB-231, 48 h; outline: as §2
[12] = test system: MDA-MB-231; experiment: Cytotoxicity against human MDA-MB-231 cells assessed as cell viability at 25 uM after 48 hrs by MTT assay relative to control; assay type: functional; settings: MDA-MB-231, 48 h, read-out: Activity
Outline: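 MTT viability at a single 25 μM dose, 48 h, 3,000 cells/well. MCF10A normal breast epithelial cells were kept in MEGM mammary epithelial medium; the cancer lines were in DMEM with 10% FBS, 37 °C. OD at 570 nm with 630 nm background, expressed relative to control.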

[13] = test system: WM 266-4; experiment: Antiproliferative activity against human WM266.4 cells after 48 hrs by MTT assay; assay type: functional, cell-based; settings: WM 266-4, 48 h; outline: as §2
[14] = Selectivity ratio of cytotoxicity against human MCF10A cells to cytotoxicity against human MCF7 cells; assay type: toxicity, cell-based; settings: MCF10A cells versus MCF7 cells

| Structure (SMILES) | Activity [1] [%] | Activity [2] [%] | Activity [3] [%] | viability at 25 µM [4] [%] | Activity [5] | IC50 [6] [µM] | Activity [7] | Activity [8] [%] | Activity [9] [%] | Activity [10] [%] | IC50 [11] [µM] | viability at 25 µM [12] [%] | IC50 [13] [µM] | selectivity ratio [14] |
| --- | --- | --- | --- | --- | --- | --- | --- | --- | --- | --- | --- | --- | --- | --- |
| O=C1NC(=S)NC(=O)C1=C/C=C/c1cccs1 | 38.14 | 17.4 | 0.58 | 25.8 | Active | 16.2 | Active | 5.46 | 3.94 | 5.12 | 7.6 | 20 to 30 | 7.9 | 2 |
| O=C1NC(=S)N(c2ccccc2)C(=O)/C1=C/C=C/c1cccs1 | 50.06 | 25.7 | 0.14 | 29.4 | Active | 16.5 | Active | 9.68 | 2.88 | 3.7 | 8.3 | 20 to 30 | 9.2 | 2 |
